From PubChem BioAssay
The list is not random: actives were taken first. Their share in the collection is about 3.1%.
rRNA inh HTS: selective bacterial rRNA inhibition in E. coli; E. coli WT GFP vs humanized-ribosome RFP mutants, fluorescence, 24 h; stronger effect = lower value; DMSO median 0, no signal -100; GFP signal change (wild-type ribosome), % (test concentration not listed); actives 1.6% (n = 350,000);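 active = significant combined selectivity score with lowered wild-type GFP, culture density cut under 30%, mutant RFP and density less affected; inactive = any of these conditions unmet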
Cneo AK release: Cryptococcus neoformans lysis via adenylate kinase release; C. neoformans lysis, adenylate kinase release luminescence, 4 h; normalised: neutral wells 0, clomiphene wells 100; lysis activity, % at 15 µM; actives 0.2% (n = 360,000); AID 651654;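 active = mean lysis activity across replicates of at least 80%, whatever share of replicates individually reach that level; inactive = mean lysis activity below 80%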
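Assay system: log-phase C. neoformans yeast / Quantity: yeast cell density of 5 × 10^6 cells/mL / Medium: fresh YPD growth medium / Compound: single dose / Timing: static 4 h at 37 °C with compound, 1 h detection / Measured by: adenylate kinase release luminescence / Read-out: lysis from increased AK signal / Benchmarks: Clomiphene as positive lysis control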
INS-1E GSIS act: primary screen for activators of insulin secretion dependent on glucose, INS-1E cells, GLuc reporter luminescence; actives 0.61% (n = 370,000); activation, % at 16.6 µM; INS-1E GLuc reporter insulin secretion, 2-3 h; AID 743287;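 active = lowest replicate activation of at least 40%, so every replicate reaches that level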;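 note: 0% = median of neutral control wells and 100% = median of IBMX positive control wells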
F508del corr: correctors of CFTR F508del function in bronchial epithelial cells; CFBE cells, YFP halide quenching; stimulated with forskolin plus potentiator P3; % fluorescence drop versus neutral controls; activity (quench increase), % at 7.58 µM; AID 720511; actives 0.36% (n = 350,000);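 active = mean added fluorescence quench of at least 8% versus neutral control, with both replicates also reaching 8%; inconclusive = only one of the mean or replicate conditions met; inactive = mean below 8% and not both replicates reaching 8%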;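 note: cells transiently co-express mutant CFTR-F508del with the halide-sensitive YFP; corrector assay measuring rescue of mutant channel to the surface after 24 h compound exposure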
Env fusion inh: inhibitors of HIV Env-mediated cell fusion; HeLa-JRFL Env/CEM21 cell fusion, luciferase; inhibition, % at 12.3 µM; actives 1.1% (n = 360,000); AID 651610;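 active = mean replicate inhibition score of at least 50 and every replicate individually at or above 50; inconclusive = only one of the two criteria met; inactive = mean below 50 and not all replicates reaching 50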;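 note: 0% = plate neutral controls and 100% = maraviroc near 300 nM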
miR122 inh: inhibitors of miR-122 in Huh7 cells; Huh7 miR-122 Renilla luciferase sensor, 48 h; neutral wells = 0, positive control = 100; activation (reporter increase), % at 12.5 µM; actives 0.3% (n = 340,000); AID 602342;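 active = mean replicate activation score at least 90 and every replicate individually at or above 90; inconclusive = only one of the two criteria met; inactive = neither criterion met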;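 note: higher luciferase means less miR-122 activity so hits act as miR-122 inhibitors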
Numbers without * were called inactive; [ ] = remark or other dose.

Results for CC1(C(=O)NCc2cccc(C(F)(F)F)c2)CCN1Cc1cc2ccccc2o1 (stereo not given) ?
Cneo AK release: 0; F508del corr: -4; Env fusion inh: 20; miR122 inh: -5

What do the screens show for `CCSc1nnc(NC(=O)c2csc(C)c2)s1`?
Cneo AK release: 2; INS-1E GSIS act: 99*; Env fusion inh: -69; miR122 inh: -1

What do the screens show for `O=C(NCC1OCCc2ccccc21)c1ccc(NC(=O)c2cccc(Br)c2)cc1` (stereo not given)?
Cneo AK release: 1; INS-1E GSIS act: 253*; Env fusion inh: 26; miR122 inh: 5

What do the screens show for `Cc1noc(C)c1S(=O)(=O)Nc1ccc2c(c1)C(=O)N([C@H](C)CO)C[C@@H](C)[C@H](CN(C)Cc1ccccc1)OCCCC[C@H](C)O2`?
rRNA inh HTS: 5; Cneo AK release: 101*; INS-1E GSIS act: -11; F508del corr: 1; Env fusion inh: -43[16.7 µM]; miR122 inh: 30[16.7 µM]

What do the screens show for `C[C@@H]1CN([C@H](C)CO)C(=O)c2cc(-c3ccccc3F)cnc2O[C@H]1CN(C)C(=O)C1CC1`?
rRNA inh HTS: 6; Cneo AK release: -3; INS-1E GSIS act: 4; F508del corr: 0; Env fusion inh: -15[16.7 µM]; miR122 inh: -6[16.7 µM]

Results for CC[C@@]1(C(=O)OC)N[C@H](CN(C)C(=O)c2ccc(C(C)(C)C)cc2)[C@@H]2C(=O)N(Cc3ccccc3)C(=O)[C@@H]21 ?
rRNA inh HTS: 19; Cneo AK release: 2; INS-1E GSIS act: 2; F508del corr: 0; Env fusion inh: 79*

How did COc1ccc(-c2cc(-c3cc(F)ccc3O)[nH]n2)cc1OC do in these assays?
rRNA inh HTS: -33*; Cneo AK release: -7; INS-1E GSIS act: -36; F508del corr: 0; miR122 inh: 0

What do the screens show for `CC(=O)C1=C(C)NC(SCC(N)=O)=C(C#N)C1c1sccc1C` (stereo not given)?
rRNA inh HTS: -18; Cneo AK release: 1; INS-1E GSIS act: 7; F508del corr: 2

How did O=C1CN(Cc2ccccc2)C[C@@H]2[C@H](c3ccc(-c4ccccc4)cc3)[C@H](CO)N12 do in these assays?
rRNA inh HTS: 5; INS-1E GSIS act: 9; F508del corr: -2

How did O=S(=O)(c1cccc(F)c1)N1CC[C@H]2[C@H](CO)Nc3ccc(C#Cc4cccc(F)c4)cc3[C@H]21 do in these assays?
rRNA inh HTS: -4; INS-1E GSIS act: -8

Results for CC(C)NC(=O)C1(C)CSCC(=O)N1Cc1cccs1 (stereo not given) ?
rRNA inh HTS: 12; INS-1E GSIS act: 5; F508del corr: -1; Env fusion inh: 9

Results for CC(C)C[C@H]1CNC(=O)C(=O)N1C[C@@H]1CCCN1C[C@H](Cc1ccc(O)cc1)N1C[C@H](Cc2ccccc2)N(CC2CCCCC2)C(=O)C1=O ?
rRNA inh HTS: -29*; INS-1E GSIS act: -5; F508del corr: 3; Env fusion inh: -51

What do the screens show for `CC(=O)N(C)C[C@H]1Oc2ncc(C#Cc3ccc(F)cc3)cc2C(=O)N([C@H](C)CO)C[C@H]1C`?
rRNA inh HTS: -1; Cneo AK release: 3; INS-1E GSIS act: 23; F508del corr: 0; Env fusion inh: 2[16.7 µM]; miR122 inh: 7[16.7 µM]

What do the screens show for `CNC[C@@H]1Oc2ccc(NC(=O)NC(C)C)cc2C(=O)N(C)C[C@@H]1C`?
rRNA inh HTS: 2; INS-1E GSIS act: 2

How did O=C(NCC(c1ccco1)N1CCc2ccccc21)c1ccccc1F (stereo not given) do in these assays?
rRNA inh HTS: -25; Cneo AK release: 2; INS-1E GSIS act: 2; F508del corr: 2; Env fusion inh: -8; miR122 inh: 2

Results for COc1ccc(C2c3c(ncn(CCCO)c3=N)Oc3ccc4ccccc4c32)cc1 (stereo not given) ?
rRNA inh HTS: -47*; Cneo AK release: 1; INS-1E GSIS act: -1; F508del corr: 0; Env fusion inh: 9; miR122 inh: -4

How did O=C(/C=C/c1ccc(Cl)cc1)NC(=S)Nc1ccccc1C(=O)O do in these assays?
rRNA inh HTS: -18*; INS-1E GSIS act: -51; F508del corr: -4; Env fusion inh: -51

What do the screens show for `COc1ccccc1OCc1nnc(SCC(=O)Nc2ccc(C)cc2)n1C`?
Cneo AK release: 0

Results for C[C@H]1CCCCO[C@H](CN(C)Cc2ccc3c(c2)OCO3)[C@@H](C)CN([C@@H](C)CO)C(=O)c2cc(NC(=O)C3CCCCC3)ccc2O1 ?
rRNA inh HTS: 2; Cneo AK release: 0; INS-1E GSIS act: -27; F508del corr: 2; Env fusion inh: -5[16.7 µM]; miR122 inh: 10[16.7 µM]

What do the screens show for `COc1ccc(CC(=O)NC(c2ccccc2)c2ccc(C)cc2)c(OC)c1` (stereo not given)?
rRNA inh HTS: 3; Cneo AK release: 0; INS-1E GSIS act: 10; F508del corr: 8.0*; Env fusion inh: 2

Results for COc1ccc2c3c(n(C)c2c1)[C@@H](CO)N(C(=O)CC1CC1)CC31CCN(C(=O)C2CCCC2)CC1 ?
rRNA inh HTS: -1; INS-1E GSIS act: -23; F508del corr: 2

Results for C[C@H](O)C#Cc1cnc2c(c1)C(=O)N([C@H](C)CO)C[C@H](C)[C@@H](CN(C)C(=O)CN1CCOCC1)O2 ?
rRNA inh HTS: -1; Cneo AK release: -1; INS-1E GSIS act: 19; F508del corr: 2; Env fusion inh: -6[16.7 µM]; miR122 inh: 4[16.7 µM]

Results for COc1cc(NC(=O)C/C(C)=N/NC(=O)C(=O)NC2CCCCC2)c(OC)cc1Cl ?
rRNA inh HTS: 2; INS-1E GSIS act: -6; F508del corr: 4; Env fusion inh: 7

What do the screens show for `Cc1cc(C)[n+]2[nH]c(N)c(N=Nc3ccccc3)c2n1`?
rRNA inh HTS: -28*; INS-1E GSIS act: 1; F508del corr: -5; Env fusion inh: -16

Results for CC(Oc1ccccc1)C(=O)Nc1nnc(S(=O)(=O)N2CCCCC2)s1 (stereo not given) ?
rRNA inh HTS: -3; Cneo AK release: 0; INS-1E GSIS act: -31; F508del corr: 1; Env fusion inh: 1; miR122 inh: -10

Results for O=C(CN1C(=O)NC2(CCCc3ccccc32)C1=O)c1ccccc1F (stereo not given) ?
rRNA inh HTS: -35*; Cneo AK release: 2; INS-1E GSIS act: -10; F508del corr: -3; Env fusion inh: 24; miR122 inh: -10
